# Many of the other results were omitted from the sample, so hits are more common in it than they were.
# T cruzi repl – T. cruzi replication inhibition. AID 1885. hit rate 1.4% among 300,000. T. cruzi beta-gal in NIH3T3, luminescence, 90 h. inhibition, % (test concentration not listed);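 active = mean inhibition across valid replicates above about 55%, limit read from the data; inconclusive = mean below that limit but half or more replicates reach it; inactive = mean below it, under half of replicates reach it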;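 also: signal also drops with host cell toxicity which is not excluded here; 0% = plate median of DMSO wells and 100% = zero luminescence signal; higher percent means less beta-gal luminescence so fewer parasites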
#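 System: mouse NIH/3T3 fibroblasts infected with β-gal-expressing T. cruzi Tulahuen C4 / Input: NIH/3T3 cells, 5,000 per well / Buffer or medium: Low-serum DMEM with 2% FBS / Probe or stimulus: 5000 reporter trypomastigotes per well / Schedule: ≥90 h infection period, 3 h prior cell attachment / Measured by: GalScreen luminescence, 60 min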
# Calb FLC – affects C. albicans growth with fluconazole; C. albicans CaCi-2 + fluconazole, Alamar Blue growth, 48 h; growth inhibition, % (concentration not given with the values); hit rate 0.57% among 300,000; AID 1979;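 active = growth inhibition above about 58% in most replicates, limit read from the data, passing the limit was not always enough; inconclusive = exactly half the replicates above a set limit; inactive = most replicates below a set limit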;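 also: all wells also contain fluconazole at 8 µg/ml as a sub-toxic cotreatment; 0% = median of DMSO wells and 100% = median of geldanamycin control wells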
# Lmaj promast – inhibitors of Leishmania major promastigote growth | hit rate 9% among 200,000 | inhibition, % at 10 µM | Leishmania major promastigotes, resazurin fluorescence viability | AID 1063; in the data active = inhibition above about 50%;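 also: promastigotes grown with compound for 44 hours at 28 °C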
# PolyA inhibitor – inhibitors of polyadenylation in S. cerevisiae. S. cerevisiae SKY197-pL101 polyadenylation reporter, beta-gal luminescence; efflux-impaired pdr1/pdr3 knockout yeast; score 100 = 6 SD above DMSO. activity score, % at 12 µM. hit rate 0.02% among 300,000. AID 1875;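 active = lowest replicate activity score at least 50, where 100 means six control SD above control mean; inconclusive = lowest score under 50 but half or more replicates reach 50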;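 also: yeast exposed to compound for 9 h at 30 °C; higher score means more reporter readthrough which indicates perturbed polyadenylation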
# NALP1 yeast inh – NALP1 inhibition | S. cerevisiae NALP1/ASC/caspase-1 growth, X-gal OD620, 72 h | inhibition, % at 10 µM | hit rate 0.61% among 280,000; in the data active = inhibition mostly above about 24%, no sharp cut-off; inactive = mostly below about 32%
# NALP3 yeast inh – NALP3 inhibition in yeast; Yeast reconstituted NLRP3/ASC/caspase-1, beta-gal luminescence, 24 h; inhibition, % at 10 µM; hit rate 0.39% among 330,000;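 active = inhibition of 50% or more; inactive = inhibition below 50%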;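 also: plate controls were induced DMSO wells for no effect and uninduced yeast grown without galactose for full effect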
# * marks the source's active call; other numbers are inactive results; ? = inconclusive; / = no result given.
SMILES,T cruzi repl,Calb FLC,Lmaj promast,PolyA inhibitor,NALP1 yeast inh,NALP3 yeast inh
CC(=O)N(C)c1ccc(NC(=O)C(Sc2ccccc2)c2ccccc2)cc1 (stereo unspecified),2.1,-3.8,18.0,3.1,0.5,0.0
CC(C)(C)c1ccccc1NC(=O)CN1C(=O)NC2(CCCCCC2)C1=O,/,/,/,/,/,7.9
CCCn1c(=N)n(CC(O)COc2ccc(C)cc2)c2ccccc21 (stereo unspecified),5.8,-5.4,/,1.3,16.3,1.9
Cc1nc(SCc2c(F)cccc2Cl)c2c(=O)n(C)c(=O)n(C)c2n1,34.0,1.5,8.1,-12.6,1.9,10.4
COc1ccc(OC(=O)c2cccc([N+](=O)[O-])c2)c(C(=O)/C=C/c2cccs2)c1,-19.6,-15.6,72.7*,-9.9,-2.0,16.8
O=C(OCCCN1CCOCC1)c1ccc(O)c(O)c1,-5.7,-2.2,/,-13.2,1.0,11.5
COc1ccc(C(=O)C/C(=C\C(=O)c2ccc(C)cc2)c2ccccc2)cc1,63.8*,-3.0,52.4*,-5.3,-1.8,-3.2
CCOCCCn1c(SC(C(=O)Nc2cc(C)ccc2C)c2ccccc2)nnc1-c1ccc(Cl)cc1 (stereo unspecified),31.3,-11.6,60.7*,2.7,22.6,7.9
Nc1ncnc(Sc2ccc(Cl)cc2)c1[N+](=O)[O-],50.1,-7.5,66.6*,-11.8,29.2,/
CCOC(=O)c1cc(C#N)c(N2CCCC2)nc1-c1ccccc1,25.2,5.5,2.1,-9.0,-7.8,12.1
O=C(CCc1nc2ccccc2c(=O)[nH]1)OCc1cccc(C(F)(F)F)c1,-15.0,13.1,63.2*,-3.5,18.1,17.2
CCn1c(=O)c(C(=O)NCCCc2ccccc2)c(O)c2ccccc21,31.3,-6.7,/,1.3,-2.3,14.6
CCOC(=O)C1(CCOc2ccccc2)CCN(Cc2cccc3c2OCO3)CC1,65.2*,-16.5,90.8*,7.1,11.0,26.5
OCCC1CN(Cc2nc3c(s2)CCCC3)CCN1CCc1ccccc1 (stereo unspecified),27.8,-21.7,75.7*,2.8,17.2,5.0
CCCCn1nnc(NC(=O)c2sc3cc(Cl)ccc3c2Cl)n1,-2.0,/,9.0,-4.6,22.5,24.2
CC(=O)Nc1ccc(C(=O)OCC(=O)N(Cc2ccccc2)C(C)(C)C)cc1,1.9,-15.9,66.5*,12.3,13.4,7.9
Cc1ccc(C(=O)Nc2ccc(C)c(S(=O)(=O)Nc3ccccc3Cl)c2)s1,36.3,-10.9,84.2*,-4.9,-6.2,-7.6
Oc1c(Cl)cc(Cl)cc1/C=N/Nc1ncc(Br)cn1,52.6,2.6,96.0*,-40.4,3.2,13.1
Cc1ccc2oc(-c3ccc(NC(=O)CC(C)C)cc3)nc2c1,6.9,-8.7,-3.6,5.0,-2.0,9.4
CN1CCN(C(=S)c2ccc(-c3cccc(Cl)c3Cl)o2)CC1,9.9,-29.3,95.1*,-8.6,39.6,16.7
Cc1ccc(S(=O)(=O)/C(C#N)=C/c2c(N3CC(C)OC(C)C3)nc3c(C)cccn3c2=O)cc1 (stereo unspecified),-5.8,10.1,97.2*,-7.9,0.7,10.1
Cc1cccc(OCCCC(=O)N2CCCc3ccccc32)c1C,1.1,4.8,3.2,19.9,6.3,1.5
CC(=O)N1CCc2cc(S(=O)(=O)NC(C(=O)N3CCN(c4ccccc4F)CC3)C(C)C)ccc21 (stereo unspecified),-0.7,-2.1,/,-12.6,/,-5.4
CC(C)(C)OC(=O)C[C@H]1C/C=C\C[C@H](CC(=O)NCCO)C(=O)NC[C@@H](c2ccccc2)OC1=O,/,/,/,/,/,10.0
Cc1cc(C)cc(NC(=S)N2C3CCCC2CC(NC(=O)C2CC2)C3)c1 (stereo unspecified),-3.8,0.4,/,-10.0,-14.0,-4.9
SMILES,T cruzi repl,Calb FLC,Lmaj promast,PolyA inhibitor,NALP1 yeast inh,NALP3 yeast inh
N#Cc1ccc(CN2CCN(CC(=O)NCCc3ccc(Cl)cc3Cl)CC2)cc1,23.5,2.5,/,4.5,-6.2,9.0
Cc1cc(C)cc(-c2nnc(SCC(=O)Nc3cc(C)on3)o2)c1,/,/,/,/,/,5.1
CC(=O)c1c(N2CCCC2)nc(=S)n(-c2ccccc2)c1C,-12.2,0.3,2.5,0.4,37.5*,19.6
Cc1cccc(CN2CCN(CC(=O)NCCCN3CCCC3=O)C2=O)c1,-7.3,-9.5,-5.1,-22.5,5.4,12.2
CC(C)CCN(C)C1CCN(S(=O)(=O)c2ccc(F)cc2)CC1,23.2,-5.4,95.5*,-12.5,30.9,11.5
CCC(C)OC(=O)C1=C(C)OC23OC(N)=C(C#N)C12C(=O)c1ccccc13 (stereo unspecified),-9.0,?,86.1*,9.2,7.9,6.5
O=C(NCC(c1cccnc1)N1CCN(c2ccccc2)CC1)c1ccco1 (stereo unspecified),64.9*,4.2,89.3*,13.0,/,0.6
CN(C)CCCOC(=O)N1c2ccccc2C=Cc2ccccc21,7.0,-1.3,/,-7.0,-0.6,10.8
COc1cc(C(C)=O)ccc1OCC(=O)c1cc(C)n(C2CC2)c1C,2.9,-0.5,0.3,5.4,19.2,18.3
Cc1ccc(/C=C/C(=O)NCCc2ccccc2)o1,-22.3,2.6,/,-12.6,14.2,23.2
COc1cc(/C=N/NC(=O)c2ccc(CN3c4cccc5cccc(c45)S3(=O)=O)cc2)cc(OC)c1O,17.8,-0.5,-8.4,0.9,12.2,11.5
CCN(CC)C(=O)CC(c1ccc(F)cc1)c1ccc(OC)cc1 (stereo unspecified),-2.0,-17.6,-4.7,-7.9,23.0,12.1
CCCC(c1nnnn1CS(=O)(=O)c1ccc(C)cc1)N1CCN(CC)CC1 (stereo unspecified),1.4,14.7,-2.4,-10.1,11.9,10.0
O=S(=O)(c1ccc(F)c(F)c1)N1CCN(c2ccccn2)CC1,-10.4,-6.7,/,-5.3,4.4,29.4
CC(C)(C)N(NC(=O)Nc1ccc(Cl)c(Cl)c1)C(=O)c1ccccc1,23.4,4.4,12.4,16.0,4.0,1.6
O=C(O)C1CC1C(=O)N1CCN(c2ccc(Cl)c(Cl)c2)CC1 (stereo unspecified),6.4,/,87.8*,-18.0,22.6,9.8
Cc1ccnc(NC(=O)c2cc(S(=O)(=O)N3CCCCC3)ccc2Cl)c1,4.3,6.8,28.2,5.0,40.0*,8.8
O=C(OCc1cccc(Cl)c1)c1cc(S(=O)(=O)N2CCCCC2)ccc1N1CCOCC1,10.1,3.5,/,-8.1,20.2,14.8
Cc1ccc(C)c(N2CCN(C(=O)c3ccc(NS(=O)(=O)c4c(C)noc4C)cc3)CC2)c1,16.2,-1.9,92.6*,-15.1,5.5,9.0
CC(=O)Nc1ccc(NC(=O)c2cc([N+](=O)[O-])cc([N+](=O)[O-])c2)cc1,55.4*,2.8,/,-2.9,7.3,24.6
CCOc1cc(/C=C/C(=O)O)ccc1OCCO,-14.6,-17.3,9.6,-7.3,-11.5,9.3
Cc1ccc(/C=C/C(=O)c2ccccc(=O)c2O)c(C)c1,28.2,92.4*,80.7*,14.2,5.6,-2.4
Cc1cccc(C(=O)Nc2ccc(C(=O)/C=C/c3ccncc3)cc2)c1,25.0,-4.1,/,-5.9,5.8,22.7
O=C(CCC(=O)Nc1ccccc1)NNS(=O)(=O)c1ccc(Cl)cc1,/,-9.3,/,/,1.1,7.0
Cc1cccc(OCC(=O)NCCCNC(=O)c2ccncc2)c1,-8.9,-0.2,/,-17.8,8.9,16.7
CCOc1ccc(-c2nnn(CC(=O)Nc3cc(OC)cc(OC)c3)n2)cc1OCC,28.1,-5.9,-3.9,-10.4,16.4,15.3
